According to ChEMBL document CHEMBL2150962, “Antimicrobial rubrolides from a South African species of Synoicum tunicate” (J Nat Prod, 2012):

Legend:
[1] = tested on: Staphylococcus epidermidis; assay: Antimicrobial activity against Staphylococcus epidermidis ATCC 35984TCC BAA-1721; type: functional, organism-based
Summary of the method: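 Microtiter broth dilution; S. epidermidis ATCC 35984 grown in tryptic soy broth, inoculum 5 × 10⁵ cfu/mL, 16 h static incubation at 37 °C. Compound tested over 130 - 0.3 μg/mL. Technical duplicates, biological triplicate; percentage inhibition fitted by nonlinear regression to IC50.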

Enterococcus faecalis = assay: Antimicrobial activity against gentamycin- and vancomycin-resistant Enterococcus faecalis ATCC 700802 at 100 ug/ml; type: functional; details: read-out: GI
Staphylococcus aureus = assay: Antimicrobial activity against methicillin-resistant Staphylococcus aureus ATCC BAA-1720; type: functional, organism-based
Escherichia coli = assay: Antimicrobial activity against Escherichia coli O157:H7 at 100 ug/ml; type: functional; details: read-out: GI

Row | SMILES | IC50 [1] | inhibition of growth at 100 µg/mL (Enterococcus faecalis) | IC50 (Staphylococcus aureus) | inhibition of growth at 100 µg/mL (Escherichia coli)
1 | COc1ccc(/C=C2\OC(=O)C=C2c2ccc(O)cc2)cc1Br | 98 µM | 43% | 256 µM | 22%
2 | O=C1C=C(c2ccc(O)c(Br)c2)/C(=C/c2ccc(O)cc2)O1 | 38 µM | 16% | 82 µM | 0%
3 | COc1ccc(/C=C2\OC(=O)C=C2c2ccc(O)c(Br)c2)cc1 | 42 µM | 2% | 360 µM | 14%
4 | O=C1C=C(c2ccc(O)c(Br)c2)/C(=C/c2ccc(O)c(Br)c2)O1 | 28 µM | 2% | 89 µM | 25%
5 | O=C1C=C(c2ccc(O)cc2)/C(=C/c2ccc(O)cc2)O1 [RUBROLIDE E] | 21 µM | 89% | 105 µM | 16%
6 | COc1ccc(/C=C2\OC(=O)C=C2c2ccc(O)cc2)cc1 [RUBROLIDE F] | 79 µM | 47% | 1010 µM | 15%
